In ChEMBL document CHEMBL4823286, “Synthesis and evaluation of novel 2,4-diaminopyrimidines bearing a sulfoxide moiety as anaplastic lymphoma kinase (ALK) inhibition agents” (Bioorg Med Chem Lett, 2021):

Key:
NCI-H2228 [1] = assay: Induction of apoptosis in human NCI-H2228 cells assessed as viable cells at 25 nM measured after 24 hrs by Annexin V-FITC/PI staining based flow cytometry assay (reference value: 95.6%); assay type: functional; details: read-out: Activity
Summary of the method: (§1)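 After 24 h or 48 h exposure (5, 25, 50 nM; DMSO 0.01% control), NCI-H2228 cells were harvested, double-stained with Annexin V-FITC and PI and run on flow cytometry. Stage percentages quantified by software; three experiments, representative shown.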

NCI-H2228 [2] = assay: Induction of apoptosis in human NCI-H2228 cells assessed as necrotic cells at 25 nM measured after 24 hrs by Annexin V-FITC/PI staining based flow cytometry assay (reference value: 0.21%); assay type: functional; summary of the method: as §1
NCI-H2228 [3] = assay: Antiproliferative activity against human NCI-H2228 cells assessed as inhibition of cell proliferation measured by CCK8 assay; assay type: functional, cell-based
Summary of the method: (§2)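 Cell proliferation inhibition; IC50 given as mean ± SD of three independent experiments.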

NCI-H2228 [4] = assay: Induction of apoptosis in human NCI-H2228 cells assessed as late apoptotic cells at 25 nM measured after 24 hrs by Annexin V-FITC/PI staining based flow cytometry assay (reference value: 2.02%); assay type: functional; summary of the method: as §1
NCI-H2228 [5] = assay: Induction of apoptosis in human NCI-H2228 cells assessed as necrotic cells at 25 nM measured after 48 hrs by Annexin V-FITC/PI staining based flow cytometry assay (reference value: 2.88%); assay type: functional; summary of the method: as §1
NCI-H2228 [6] = assay: Induction of apoptosis in human NCI-H2228 cells assessed as early apoptotic cells at 25 nM measured after 24 hrs by Annexin V-FITC/PI staining based flow cytometry assay (reference value: 2.18%); assay type: functional; summary of the method: as §1
NCI-H2228 [7] = assay: Induction of apoptosis in human NCI-H2228 cells assessed as early apoptotic cells at 25 nM measured after 48 hrs by Annexin V-FITC/PI staining based flow cytometry assay (reference value: 1.58%); assay type: functional; summary of the method: as §1
NCI-H2228 [8] = assay: Induction of apoptosis in human NCI-H2228 cells assessed as late apoptotic cells at 25 nM measured after 48 hrs by Annexin V-FITC/PI staining based flow cytometry assay (reference value: 0.23%); assay type: functional; summary of the method: as §1
NCI-H2228 [9] = assay: Induction of apoptosis in human NCI-H2228 cells assessed as viable cells at 25 nM measured after 48 hrs by Annexin V-FITC/PI staining based flow cytometry assay (reference value: 95.3%); assay type: functional; details: read-out: Activity; summary of the method: as §1
BaF3 = assay: Antiproliferative activity against mouse BaF3 cells overexpressing ALK assessed as inhibition of cell proliferation measured by CCK8 assay; assay type: functional, cell-based; summary of the method: as §2

Row | IC50 (NCI-H2228 [3]) | IC50 (BaF3) | SMILES | viability at 0.025 µM (NCI-H2228 [1]) | Activity (NCI-H2228 [2]) | Activity (NCI-H2228 [4]) | Activity (NCI-H2228 [5]) | Activity (NCI-H2228 [6]) | Activity (NCI-H2228 [7]) | Activity (NCI-H2228 [8]) | viability at 0.025 µM (NCI-H2228 [9])
1 | 31.2 nM | 8.49 nM | COc1cc(N2CCC(N3CCN(C)CC3)CC2)ccc1Nc1ncc(Cl)c(Nc2ccccc2P(C)(C)=O)n1 [BRIGATINIB] | 81.9% | 0.2% | 3.47% | 4.32% | 14.4% | 12.7% | 31% | 52%
2 | 104 nM | 48.9 nM | CC[S+]([O-])c1cc(F)ccc1Nc1nc(Nc2ccc(N3CCN(C)CC3)cc2OC)ncc1Cl (centres undefined) | – | – | – | – | – | – | – | –

Row | SMILES | IC50 (NCI-H2228 [3]) | IC50 (BaF3) | viability at 0.025 µM (NCI-H2228 [1]) | Activity (NCI-H2228 [2]) | Activity (NCI-H2228 [4]) | Activity (NCI-H2228 [5]) | Activity (NCI-H2228 [6]) | Activity (NCI-H2228 [7]) | Activity (NCI-H2228 [8]) | viability at 0.025 µM (NCI-H2228 [9])
3 | CC[S+]([O-])c1cc(F)ccc1Nc1nc(Nc2ccc(N(C)C3CCN(C)CC3)cc2OC)ncc1Cl (centres undefined) | 1440 nM | 82 nM | – | – | – | – | – | – | – | –
